Experimental data as given in ChEMBL document CHEMBL1140730, “Validation of diacyl glycerolacyltransferase I as a novel target for the treatment of obesity and dyslipidemia using a potent and selective small molecule inhibitor” (J Med Chem, 2008).
Calls of active or inactive are those of the source. The rule behind the calls is not given here.

Tests used:
[1] = Cmax in dog at 2.5 mg/kg, po; assay type: ADME, organism-based, Canis lupus familiaris; parameters: dose 2.5 mg/kg, route oral; conditions: in vivo
Method in brief: (§1)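 Single-dose pharmacokinetics given iv or orally to mouse (10 mg/kg), rat (5 mg/kg) and dog (2.5 mg/kg). Half-life, Cmax, AUC, plasma clearance, volume of distribution and oral bioavailability were derived from plasma levels. Values are means, n = 3 unless stated otherwise.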

[2] = Oral bioavailability in dog at 2.5 mg/kg; assay type: ADME, organism-based, Canis lupus familiaris; conditions: in vivo; method in brief: as §1
[3] = AUC in dog at 2.5 mg/kg, iv; assay type: ADME, organism-based, Canis lupus familiaris; parameters: dose 2.5 mg/kg, route intravenous; conditions: plasma; method in brief: as §1
[4] = Half life in DIO mouse at 10 mg/kg, po; assay type: ADME, organism-based; parameters: dose 10 mg/kg, route oral; conditions: in vivo; method in brief: as §1
[5] = test system: Mus musculus; test: Decrease in body weight in DIO C57BL/6J mouse at 3 mg/kg, po bid after 7 days; assay type: functional, organism-based; parameters: dose 3 mg/kg
Method in brief: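 DIO mice kept on high-fat diet ad libitum were dosed orally for four weeks, either 3 mg/kg bid in 1% Tween-80/water or a reference at 10 mg/kg qd, alongside a vehicle group. Body weight was measured on days 1, 5, 7, 14 and 27 and expressed as change in grams from day zero. Mean ± SEM, n = 9, compared with vehicle.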

[6] = Plasma clearance in dog at 2.5 mg/kg, iv; assay type: ADME, organism-based, Canis lupus familiaris; parameters: dose 2.5 mg/kg, route intravenous; method in brief: as §1
[7] = AUC in rat at 5 mg/kg, po; assay type: ADME, organism-based; parameters: dose 5 mg/kg, route oral; conditions: plasma; method in brief: as §1
[8] = biological target: T1, Sterol O-acyltransferase 1 (Homo sapiens) (UniProt P35610); test: Inhibition of human ACAT1
T1 sequence (whole entry): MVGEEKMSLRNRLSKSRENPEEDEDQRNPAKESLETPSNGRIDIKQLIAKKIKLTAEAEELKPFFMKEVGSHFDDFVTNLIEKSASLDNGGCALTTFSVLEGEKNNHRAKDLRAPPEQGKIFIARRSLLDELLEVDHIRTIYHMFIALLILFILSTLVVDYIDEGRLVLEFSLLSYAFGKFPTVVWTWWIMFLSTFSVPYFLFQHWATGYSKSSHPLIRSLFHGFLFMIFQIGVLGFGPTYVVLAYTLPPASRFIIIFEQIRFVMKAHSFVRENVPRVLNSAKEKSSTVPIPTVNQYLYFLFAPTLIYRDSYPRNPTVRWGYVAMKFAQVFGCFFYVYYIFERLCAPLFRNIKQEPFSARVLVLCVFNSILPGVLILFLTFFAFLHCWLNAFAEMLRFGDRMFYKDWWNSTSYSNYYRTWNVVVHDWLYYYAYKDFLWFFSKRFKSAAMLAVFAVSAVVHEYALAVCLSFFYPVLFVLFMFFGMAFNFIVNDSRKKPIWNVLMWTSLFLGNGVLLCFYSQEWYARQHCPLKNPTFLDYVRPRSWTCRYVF

[9] = test system: Mus musculus; test: Reduction of chylomicron-derived serum triglyceride level in acute lipid challenged DIO C57BL/6J mouse at 30 mg/kg, po; assay type: functional; parameters: scale not given: the % may be the effect or the level left
Method in brief: (§2)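 DIO mice were dosed orally at 0.3, 3 or 30 mg/kg: bid on days 1–2, fasted overnight, then dosed once on day 3. One hour after the final dose a corn oil bolus was given by gavage, and plasma triglycerides were measured 1 h later. Percent inhibition for the 0.3 and 3 mg/kg doses is relative to the 30 mg/kg dose. Mean ± SEM, n = 9.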

[10] = Oral bioavailability in rat at 5 mg/kg; assay type: ADME, organism-based; conditions: in vivo; method in brief: as §1
[11] = Volume of distribution at terminal phase in dog at 2.5 mg/kg, iv; assay type: ADME, organism-based, Canis lupus familiaris; parameters: dose 2.5 mg/kg, route intravenous; conditions: in vivo, read-out: Vbeta; method in brief: as §1
[12] = biological target: T2, Diacylglycerol O-acyltransferase 1 (Homo sapiens, UniProt O75907); test: Inhibition of human recombinant DGAT1 expressed in Sf9 cells
T2 sequence (O75907 whole entry): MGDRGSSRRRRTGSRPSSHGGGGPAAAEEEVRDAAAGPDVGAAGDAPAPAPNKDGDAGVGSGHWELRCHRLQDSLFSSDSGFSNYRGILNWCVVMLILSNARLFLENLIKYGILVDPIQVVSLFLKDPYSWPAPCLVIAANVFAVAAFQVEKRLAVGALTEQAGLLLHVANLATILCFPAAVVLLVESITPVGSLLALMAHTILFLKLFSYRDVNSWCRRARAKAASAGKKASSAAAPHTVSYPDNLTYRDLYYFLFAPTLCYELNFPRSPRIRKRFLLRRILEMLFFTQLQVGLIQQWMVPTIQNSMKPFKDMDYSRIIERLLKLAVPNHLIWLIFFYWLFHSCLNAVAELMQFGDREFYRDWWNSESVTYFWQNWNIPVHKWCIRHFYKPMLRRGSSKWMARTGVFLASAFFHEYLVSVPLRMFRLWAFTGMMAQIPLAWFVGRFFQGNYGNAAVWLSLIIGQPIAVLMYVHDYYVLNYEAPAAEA

[13] = Cmax in DIO mouse at 10 mg/kg, po; assay type: ADME, organism-based; parameters: dose 10 mg/kg, route oral; conditions: in vivo; method in brief: as §1
[14] = test system: Mus musculus; test: Decrease in liver triglyceride level in DIO C57BL/6J mouse at 3 mg/kg, po after 28 days; assay type: functional
Method in brief: (§3)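 DIO mice on high-fat diet were dosed orally for four weeks at 3 mg/kg bid in 1% Tween-80/water, or a reference at 10 mg/kg qd. Liver triglycerides were determined on day 28 only. Mean ± SEM, n = 9, compared with vehicle.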

[15] = test system: Mus musculus; test: Reduction of chylomicron-derived serum triglyceride level in acute lipid challenged DIO C57BL/6J mouse at 3 mg/kg, po; assay type: functional; parameters: scale not given: the % may be the effect or the level left; method in brief: as §2
[16] = test system: Mus musculus; test: Decrease in body weight in DIO C57BL/6J mouse at 3 mg/kg, po bid after 14 days
[17] = test system: Mus musculus; test: Reduction of chylomicron-derived serum triglyceride level in acute lipid challenged DIO C57BL/6J mouse at 0.3 mg/kg, po; assay type: functional; parameters: scale not given: the % may be the effect or the level left; method in brief: as §2
[18] = Cmax in rat at 5 mg/kg, po; assay type: ADME, organism-based; parameters: dose 5 mg/kg, route oral; conditions: in vivo; method in brief: as §1
[19] = Volume of distribution at terminal phase in rat at 5 mg/kg, iv; assay type: ADME, organism-based; parameters: dose 5 mg/kg, route intravenous; conditions: in vivo, read-out: Vbeta; method in brief: as §1
[20] = Plasma clearance in rat at 5 mg/kg, iv; assay type: ADME, organism-based; parameters: dose 5 mg/kg, route intravenous; method in brief: as §1
[21] = Half life in dog at 2.5 mg/kg, iv; assay type: ADME, organism-based, Canis lupus familiaris; parameters: dose 2.5 mg/kg, route intravenous; conditions: in vivo; method in brief: as §1
[22] = Cmax in C57BL/6J mouse at 3 mg/kg, po after 1 hr; assay type: ADME, organism-based; parameters: dose 3 mg/kg, route oral; conditions: in vivo
Method in brief: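 On day 28 of oral dosing at 3 mg/kg bid in DIO mice, plasma drug concentration was measured at 1 h (n = 3) and 17 h (n = 9) after the final dose. Mean ± SEM.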

[23] = AUC in DIO mouse at 10 mg/kg, po; assay type: ADME, organism-based; parameters: dose 10 mg/kg, route oral; conditions: plasma; method in brief: as §1
[24] = biological target: T3, Sterol O-acyltransferase 2 (Homo sapiens) (UniProt O75908); test: Inhibition of human ACAT2
T3 sequence (whole entry): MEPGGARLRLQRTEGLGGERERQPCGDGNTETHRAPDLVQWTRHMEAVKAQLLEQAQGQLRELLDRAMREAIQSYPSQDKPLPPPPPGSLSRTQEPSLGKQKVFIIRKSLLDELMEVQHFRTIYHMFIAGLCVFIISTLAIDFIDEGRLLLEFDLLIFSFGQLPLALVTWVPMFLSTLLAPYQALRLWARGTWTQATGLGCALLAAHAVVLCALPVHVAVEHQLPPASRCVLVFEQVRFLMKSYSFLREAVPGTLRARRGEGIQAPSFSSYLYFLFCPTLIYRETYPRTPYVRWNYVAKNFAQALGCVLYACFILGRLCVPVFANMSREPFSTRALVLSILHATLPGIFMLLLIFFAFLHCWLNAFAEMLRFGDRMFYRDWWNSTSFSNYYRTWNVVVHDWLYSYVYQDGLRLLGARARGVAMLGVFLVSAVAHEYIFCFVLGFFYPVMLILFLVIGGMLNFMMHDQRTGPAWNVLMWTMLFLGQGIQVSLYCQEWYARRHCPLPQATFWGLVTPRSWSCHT

[25] = Half life in rat at 5 mg/kg, po; assay type: ADME, organism-based; parameters: dose 5 mg/kg, route oral; conditions: in vivo; method in brief: as §1
[26] = test system: Mus musculus; test: Increase in liver triglyceride level in DIO C57BL/6J mouse at 3 mg/kg, po after 28 days; assay type: ADME, organism-based; parameters: dose 3 mg/kg, route oral; conditions: in vivo, 672 h; method in brief: as §3
[27] = biological target: T4, Diacylglycerol O-acyltransferase 2 (Mus musculus) (UniProt Q9DCV3); test: Inhibition of mouse DGAT2
T4 sequence (whole entry): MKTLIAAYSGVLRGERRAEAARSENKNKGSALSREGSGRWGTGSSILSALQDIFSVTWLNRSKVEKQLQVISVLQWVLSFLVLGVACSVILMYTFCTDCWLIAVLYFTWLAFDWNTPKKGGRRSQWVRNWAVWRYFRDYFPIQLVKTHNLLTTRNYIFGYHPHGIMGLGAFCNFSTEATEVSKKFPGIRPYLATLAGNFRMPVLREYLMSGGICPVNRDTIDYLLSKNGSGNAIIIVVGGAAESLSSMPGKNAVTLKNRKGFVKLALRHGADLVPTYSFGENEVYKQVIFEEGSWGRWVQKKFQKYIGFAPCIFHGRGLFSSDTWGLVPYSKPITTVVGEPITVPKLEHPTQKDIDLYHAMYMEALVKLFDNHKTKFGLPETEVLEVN

[28] = biological target: T5, Diacylglycerol O-acyltransferase 1 (Mus musculus, UniProt Q9Z2A7); test: Inhibition of mouse recombinant DGAT1 expressed in Sf9 cells
T5 sequence (Q9Z2A7 whole entry): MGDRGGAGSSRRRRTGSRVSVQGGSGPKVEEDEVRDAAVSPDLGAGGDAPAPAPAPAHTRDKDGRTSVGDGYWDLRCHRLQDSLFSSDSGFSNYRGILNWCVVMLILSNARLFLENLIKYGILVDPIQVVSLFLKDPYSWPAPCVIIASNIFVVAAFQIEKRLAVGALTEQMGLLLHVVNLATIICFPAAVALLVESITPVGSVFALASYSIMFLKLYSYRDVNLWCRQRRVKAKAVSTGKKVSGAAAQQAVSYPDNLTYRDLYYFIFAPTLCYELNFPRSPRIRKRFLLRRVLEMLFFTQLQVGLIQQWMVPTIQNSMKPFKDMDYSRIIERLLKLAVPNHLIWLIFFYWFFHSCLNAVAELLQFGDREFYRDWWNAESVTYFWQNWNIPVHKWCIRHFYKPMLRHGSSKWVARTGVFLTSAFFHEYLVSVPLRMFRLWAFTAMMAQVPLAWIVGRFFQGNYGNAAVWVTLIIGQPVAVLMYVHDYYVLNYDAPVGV

[29] = Half life in dog at 2.5 mg/kg, po; assay type: ADME, organism-based, Canis lupus familiaris; parameters: dose 2.5 mg/kg, route oral; conditions: in vivo; method in brief: as §1
[30] = Half life in rat at 5 mg/kg, iv; assay type: ADME, organism-based; parameters: dose 5 mg/kg, route intravenous; conditions: in vivo; method in brief: as §1
[31] = AUC in dog at 2.5 mg/kg, po; assay type: ADME, organism-based, Canis lupus familiaris; parameters: dose 2.5 mg/kg, route oral; conditions: plasma; method in brief: as §1
[32] = AUC in rat at 5 mg/kg, iv; assay type: ADME, organism-based; parameters: dose 5 mg/kg, route intravenous; conditions: plasma; method in brief: as §1

O=C(Nc1ccccc1)Nc1ccc(-c2ccc(C(=O)[C@@H]3CCC[C@H]3C(=O)O)cc2)cc1
Cmax [1]: 2470 ng/mL | bioavailability [2]: 49.2% | AUC [3]: 11100 ng·h/mL | half-life [4]: 6.5 h | Activity [5]: Active | clearance [6]: 3.83 mL/min/kg | AUC [7]: 80200 ng·h/mL | Activity [8]: inactive | Activity [9]: 100% | bioavailability [10]: 55.2% | Vd [11]: 1.21 L/kg | IC50 [12]: 7 nM | Cmax [13]: 3510 ng/mL | Activity [14]: 53.5 mg/dL | Activity [15]: 93% | Activity [16]: Active | Activity [17]: 73% | Cmax [18]: 8530 ng/mL | Vd [19]: 0.21 L/kg | clearance [20]: 0.667 mL/min/kg | half-life [21]: 3.3 h | Cmax [22]: 910 ng/mL | AUC [23]: 15200 ng·h/mL | Activity [24]: inactive | half-life [25]: 2.7 h | Activity [26]: 88 mg/dL | Activity [27]: inactive | IC50 [28]: 24 nM | half-life [29]: 3.6 h | half-life [30]: 3.9 h | AUC [31]: 5500 ng·h/mL | AUC [32]: 145000 ng·h/mL

O=C(Nc1ccc(-c2ccc(C(=O)[C@@H]3CCC[C@H]3C(=O)O)cc2)cc1)Nc1ccccc1C(F)(F)F
IC50 [28]: 16 nM

O=C(Nc1ccccc1)Nc1ccc(-c2ccc(C(=O)[C@H]3CCC[C@@H]3C(=O)O)cc2)cc1
IC50 [12]: 96 nM
